Results on 14 molecules are retold here after ChEMBL document CHEMBL1287740, “Synthesis and bio-evaluation of alkylaminoaryl phenyl cyclopropyl methanones as antitubercular and antimalarial agents” (Bioorg Med Chem, 2010).

A short description of data set [1]: Selectivity index, ratio of CC50 for african green monkey (Cercopithecus aethiops) Vero cells to IC50 for Plasmodium falciparum 3D7. It is filed as functional. The gist of the method:
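Ratio of Vero CC50 (resazurin fluorescence after 72 h exposure) to P. falciparum 3D7 IC50 (radiolabelled hypoxanthine uptake; 24 h compound exposure, then 48 h with label).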

The test system of data set [2] is Plasmodium falciparum. Nature of the data set: Antimalarial activity against Plasmodium falciparum 3D7 assessed as radiolabeled hypoxanthine uptake after 48 hrs by scintillation counting. It is filed as functional, organism-based. Conditions: 3D7, 48 h. Put shortly: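 Chloroquine-sensitive P. falciparum 3D7 asynchronous culture at 0.5% parasitaemia and 1.5% hematocrit, exposed to compounds for 24 h at 37 °C in CO2. Radiolabelled hypoxanthine (0.5 µCi/well) then added and incubation continued 48 h. Cells harvested onto filter paper, and radioactivity counted by scintillation β-counter. IC50 derived from hypoxanthine uptake.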

Data set [3] in a line: Cytotoxicity against african green monkey Vero cells after 72 hrs. Conditions: chlorocebus sabaeus. Format: cell-based. Put shortly: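 Vero (C1008 monkey kidney) cells grown in MEM + 15% FBS, 5% CO2, 37 °C. Trypsinized cells at 1 × 10^5 cells/ml seeded and allowed to adhere overnight, then exposed to serial compound dilutions for 72 h. Resazurin added and fluorescence read after 4 h.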

Data set [4] deals with Mycobacterium tuberculosis. Put plainly: Antimicrobial activity against Mycobacterium tuberculosis H37Rv after 30 days by agar microdilution method. It is filed as functional. Put shortly:
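Twofold dilutions of compound in DMSO incorporated into Middlebrook 7H10 medium with OADC supplement in slanted tubes, preincubated 37 °C for 24 h, then streaked with H37Rv harvested from L-J medium into 0.85% saline with 0.05% Tween-80 (5 × 10^5 bacilli per tube). Incubated at 37 °C; MIC = lowest concentration giving complete inhibition of colonies versus drug-free control.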

Data set [5] has as its system Mycolicibacterium aurum. Put plainly: Inhibition of type II fatty acid biosynthesis pathway in Mycobacterium aurum at 50 uM after 12 hrs by lacZ reporter assay relative to untreated control. Format: functional. Put shortly:
(§1)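 Recombinant M. aurum lacZ reporter strains (kasA promoter or hsp60 promoter) grown in Sauton's medium with kanamycin at 37 °C to 0.5 OD600, diluted to 0.04–0.05 OD, equilibrated 2 h, then treated 12 h at 37 °C (10, 25, 50, 75 µM). Cells sonicated in PBS pH 7.2 and protein normalized by Bradford. β-gal measured with ONPG (4 mg/ml), 30 min at 37 °C, stopped with Na2CO3, OD 410 nm. Triplicates, relative to untreated control.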
In general terms: Reporter assays use an easily measured gene product as a stand-in for the process of interest.

Data set [6] concerns Mycolicibacterium aurum. Put plainly: Inhibition of type II fatty acid biosynthesis pathway in Mycobacterium aurum at 25 uM after 12 hrs by lacZ reporter assay relative to untreated control. It is filed as functional. The gist of the method:
as §1

The subject of data set [7] is Plasmodium falciparum. Nature of the data set: Antimalarial activity against Plasmodium falciparum 3D7 assessed as maturation of schizonts after 24 to 32 hrs by microdilution method. It is filed as functional. Put shortly:
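P. falciparum 3D7 (chloroquine sensitive); twofold serial dilutions in complete RPMI 1640 from 10 mg/ml DMSO stocks, parasitized RBCs added (final hematocrit 3–4%, 1.0–2.0% parasitaemia, >95% rings). Incubated 24–32 h at 37 °C with 5% CO2. Thin smears stained with 15% Giemsa; schizont maturation scored against controls to give MIC.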
Background: In broth dilution the organism is exposed to a series of concentrations in liquid medium.

≈ marks a conversion by molar mass, not a printed value. Calls of active or inactive are those of the source. The calls are words filed in the database; no cut-off is given here.

On to `O=C(/C=C/c1ccc(Cl)cc1)c1ccc(N2CCOCC2)cc1`, for which, in data set [1], the “Ratio CC50/IC50” value is recorded as 7.33. Also, in the data set with Plasmodium falciparum [2], the IC50 (as a rule, the concentration at which inhibition is half-maximal) is 4.86 mg/L (≈ 14.8 µM). Also, in data set [3], half-maximal cytotoxicity (CC50 at 72 h) was put at 35.6 mg/L (≈ 109 µM). Moreover, the figures for the MIC (in data set [4]; with Plasmodium falciparum [7]) were 6.25 mg/L (≈ 19.1 µM) and 50 mg/L (≈ 153 µM), respectively. Moreover, in the data set with Mycolicibacterium aurum [5], the inhibition – broadly, the share of the control response that was lost under treatment – at 50 µM was found to be 42.9%. This molecule also yielded an inhibition at 25 µM with Mycolicibacterium aurum [6] of 47.1%.
As to `O=C(/C=C/c1ccc(Cl)cc1)c1ccc(N2CCCCC2)cc1`, in data set [1], the “Ratio CC50/IC50” value was found to be 26.3. In the data set on Plasmodium falciparum [2], the IC50 is 8.92 mg/L (≈ 27.4 µM). For the same molecule, in data set [3], the CC50 (usually the concentration giving 50% cytotoxicity) at 72 h is 235 mg/L (≈ 720 µM). Also, the values for the minimal inhibitory concentration (MIC) (in data set [4]; in the data set on Plasmodium falciparum [7]) were over 12.5 mg/L and 50 mg/L (≈ 153 µM), respectively.
For `CN(C)c1ccc(C(=O)C2CC2c2ccc(Cl)cc2)cc1` (stereo not drawn), in that order: 240.4, 1.43 mg/L (≈ 4.77 µM), 344 mg/L (≈ 1150 µM), “Insoluble” and 10 mg/L (≈ 33.4 µM).
`CCCCCCCCCCCCCCCCNc1ccc(C(=O)C2CC2c2ccc(Cl)cc2)cc1` (stereo not drawn): the “Ratio CC50/IC50” value in data set [1] is reported as 89.68. The IC50 in the data set on Plasmodium falciparum [2] was determined as 4.57 mg/L (≈ 9.21 µM). For the same molecule, the CC50 at 72 h in data set [3] came out at 410 mg/L (≈ 826 µM). Besides, the figures for the MIC entry (in data set [4]; with Plasmodium falciparum [7]) were “Insoluble” and 50 mg/L (≈ 101 µM), respectively. In the data set with Mycolicibacterium aurum [5], this molecule registered an inhibition at 50 µM of 36.7%. Further, the inhibition at 25 µM with Mycolicibacterium aurum [6] came to 36%.
Turning to `CCCCCCCCNc1ccc(C(=O)C2CC2c2ccc(Cl)cc2)cc1` (stereo not drawn), in data set [1], the “Ratio CC50/IC50” value was 100.53. For the same molecule, the IC50 in the data set on Plasmodium falciparum [2] was determined as 2.13 mg/L (≈ 5.55 µM). The molecule further came in with a half-maximal cytotoxic concentration (CC50) at 72 h in data set [3] of 214 mg/L (≈ 558 µM). Besides, the MIC (in general, the lowest concentration found to suppress growth) in data set [4] is over 12.5 mg/L; in the data set on Plasmodium falciparum [7], 10 mg/L (≈ 26 µM). In the data set on Mycolicibacterium aurum [5], this molecule gave an inhibition at 50 µM of 23.9%. Besides, testing at 25 µM with Mycolicibacterium aurum [6] gave an inhibition of 30.2%.
With `CCCCN(CCCC)c1ccc(C(=O)C2CC2c2ccc(Cl)cc2)cc1` (stereo not drawn), the “Ratio CC50/IC50” value in data set [1] came to 590.04. In addition, in the data set with Plasmodium falciparum [2], the IC50 came to 0.73 mg/L (≈ 1.9 µM). The CC50 at 72 h in data set [3] came out at 431 mg/L (≈ 1120 µM). Moreover, the values for the MIC (in data set [4]; in the data set on Plasmodium falciparum [7]) were 12.5 mg/L (≈ 32.6 µM) and 10 mg/L (≈ 26 µM), respectively. This molecule had an inhibition at 50 µM in the data set with Mycolicibacterium aurum [5] of 37.5%. For the same molecule, the inhibition at 25 µM in the data set with Mycolicibacterium aurum [6] amounted to 41.5%.
As for `COc1ccc(C2CC2C(=O)c2ccc(N3CCN(C)CC3)cc2)cc1OC` (stereo not drawn), the “Ratio CC50/IC50” value in data set [1] amounted to 37.23. The IC50 with Plasmodium falciparum [2] was determined as 2.09 mg/L (≈ 5.49 µM). Besides, in data set [3], the midpoint of cytotoxicity, the CC50 at 72 h, lay at 77.8 mg/L (≈ 205 µM). The MIC in data set [4] is over 12.5 mg/L; with Plasmodium falciparum [7] it was 50 mg/L (≈ 131 µM).
For `CCCCCCCC/C=C\CCCCCCCCNc1ccc(C(=O)C2CC2c2ccc(Cl)cc2)cc1` (stereo not drawn), in that order: 5.24, 75.1 mg/L (≈ 144 µM), 393 mg/L (≈ 753 µM), 12.5 mg/L (≈ 23.9 µM) and over 50 mg/L.
For the molecule `O=C(c1ccc(NCCn2cncn2)cc1)C1CC1c1ccc(Cl)cc1` (stereo not drawn), the “Ratio CC50/IC50” value in data set [1] is listed as 11.7. In addition, in the data set on Plasmodium falciparum [2], the IC50 amounted to 3.41 mg/L (≈ 9.3 µM). The same molecule displayed a CC50 at 72 h in data set [3] of 39.9 mg/L (≈ 109 µM). The MIC in data set [4] came out at 12.5 mg/L (≈ 34.1 µM); in the data set with Plasmodium falciparum [7], 10 mg/L (≈ 27.3 µM). Moreover, in the data set on Mycolicibacterium aurum [5], the inhibition at 50 µM is 30.1%. For the same molecule, 25 µM produced 17.9% inhibition with Mycolicibacterium aurum [6].
With `CN1CCN(c2ccc(C(=O)/C=C/c3ccc(Cl)cc3)cc2)CC1`, the “Ratio CC50/IC50” value in data set [1] was 8.69. Also, the IC50 in the data set with Plasmodium falciparum [2] is 11.8 mg/L (≈ 34.6 µM). This molecule came in with a CC50 at 72 h in data set [3] of 102 mg/L (≈ 301 µM). For the same molecule, the results for the MIC (in data set [4]; in the data set on Plasmodium falciparum [7]) were 3.12 mg/L (≈ 9.15 µM) and 50 mg/L (≈ 147 µM), respectively. The same molecule gave an inhibition at 50 µM in the data set on Mycolicibacterium aurum [5] of 14.7%. This molecule also gave an inhibition at 25 µM in the data set on Mycolicibacterium aurum [6] of 13.6%.
Consider `CC(C)CCCC(C)Nc1ccc(C(=O)C2CC2c2ccc(Cl)cc2)cc1` (stereo not drawn), for which the MIC in data set [4] is over 12.5 mg/L. Also, in the data set with Mycolicibacterium aurum [5], the inhibition at 50 µM was 27.4%. In the data set on Mycolicibacterium aurum [6], the inhibition at 25 µM was found to be 17.5%.
`NNC(=O)c1ccncc1` [ISONIAZID]: the MIC in data set [4] was found to be 0.025 mg/L (≈ 0.182 µM).
For the molecule `CN1CCN(c2ccc(C(=O)C3CC3c3ccc(Cl)cc3)cc2)CC1` (stereo not drawn), the “Ratio CC50/IC50” value in data set [1] is listed as 151.96. Further, the half-maximal inhibitory concentration (IC50) in the data set on Plasmodium falciparum [2] was 0.54 mg/L (≈ 1.52 µM). Besides, the CC50 at 72 h in data set [3] turned out to be 82.1 mg/L (≈ 231 µM). Further, the values for the MIC (in data set [4]; in the data set with Plasmodium falciparum [7]) were 6.25 mg/L (≈ 17.6 µM) and 10 mg/L (≈ 28.2 µM), respectively. In addition, in the data set with Mycolicibacterium aurum [5], the inhibition at 50 µM is 0.17%. For the same molecule, the inhibition entry in the data set on Mycolicibacterium aurum [6] is “inactive”.
`COc1ccc(CNc2ccc(C(=O)C3CC3c3ccc(Cl)cc3)cc2)cc1OC` (stereo not drawn): the “Ratio CC50/IC50” value in data set [1] is 52.73. In addition, in the data set with Plasmodium falciparum [2], the IC50 came out at 8 mg/L (≈ 19 µM). For the same molecule, the midpoint of cytotoxicity in data set [3], the CC50 at 72 h, lay at 422 mg/L (≈ 1000 µM). The MIC is over 12.5 mg/L in data set [4] and 10 mg/L (≈ 23.7 µM) with Plasmodium falciparum [7].
